Laboratory results: ChEMBL document CHEMBL3525900, “Pharmacokinetics, distribution, and metabolism of [14C]sunitinib in rats, monkeys, and humans” (Drug Metab Dispos, 2012)

How the values were obtained:
Rattus norvegicus [1] = test: Cmax as total radioactivity in female Sprague-Dawley rat plasma at 5 mg/kg, iv administered as single dose by LC/MS/MS analysis; type: ADME, organism-based; parameters: dose 5 mg/kg, dosed compound name [14C]Sunitinib, route intravenous; settings: in vivo
How it was run: (§1)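 Single dose of [14C]sunitinib L-malate as free base, 50 µCi/kg. IV dose was 5 mg/kg by tail vein in 5 females. Oral dose was 15 mg/kg by gavage in 3 females and 3 males. Total radioactivity was by scintillation counting. […] Cmax was read from raw data, t½ by log-linear regression, AUC by linear trapezoidal rule.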

Rattus norvegicus [2] = test: Cmax as total radioactivity in male Sprague-Dawley rat plasma at 15 mg/kg, po administered as single dose by LC/MS/MS analysis; type: ADME, organism-based; parameters: dose 15 mg/kg, dosed compound name [14C]Sunitinib, route oral; settings: in vivo; how it was run: as §1
Cynomolgus monkey = test: AUC (0 to infinity) as total radioactivity in male cynomolgus monkey plasma at 6 mg/kg, po administered as single dose by LC/MS/MS analysis; type: ADME, organism-based, Macaca fascicularis; parameters: time infinity, dose 6 mg/kg, dosed compound name [14C]Sunitinib, route oral; settings: in vivo
How it was run: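 Cynomolgus monkeys of both sexes received one oral gavage of [14C]sunitinib L-malate at 6 mg/kg (37 µCi/kg). Femoral-vein blood was taken into heparin from 0.5 to 336 h. Plasma was kept cold and protected from light, then stored at -80 °C. Total radioactivity was by scintillation counting and sunitinib by methanol-extraction LC-MS-MS. Cmax was from raw data, t½ from the log-linear terminal slope, AUC(0-∞) by linear trapezoidal rule.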

[3] = Drug concentration in male albino rat testis assessed as radioactivity per gram of tissue at 20 mg/kg administered as single dose via gastric gavage measured after 168 hrs by autoradiographic analysis; type: ADME, organism-based; parameters: dose 20 mg/kg, dosed compound name [14C]Sunitinib; settings: in vivo, po
Rattus norvegicus [4] = test: Drug recovery in cage residue of female Sprague-Dawley rat at 15 mg/kg, po administered as single dose during 0 to 72 hrs by liquid scintillation counting; type: ADME, organism-based; parameters: dose 15 mg/kg, dosed compound name [14C]Sunitinib, route oral; settings: in vivo
[5] = Drug recovery in feces of male Sprague-Dawley rat at 15 mg/kg, po administered as single dose during 0 to 72 hrs by liquid scintillation counting; type: ADME, organism-based; parameters: dose 15 mg/kg, dosed compound name [14C]Sunitinib, route oral; settings: in vivo
[6] = Drug recovery in feces of female cynomolgus monkey at 6 mg/kg, po administered as single dose during 0 to 336 hrs by liquid scintillation counting; type: ADME, organism-based, Macaca fascicularis; parameters: dose 6 mg/kg, dosed compound name [14C]Sunitinib, route oral; settings: in vivo
[7] = Drug recovery in urine of male cynomolgus monkey at 6 mg/kg, po administered as single dose during 0 to 336 hrs by liquid scintillation counting; type: ADME, organism-based, Macaca fascicularis; parameters: dose 6 mg/kg, dosed compound name [14C]Sunitinib, route oral; settings: in vivo
[8] = Drug concentration in female albino rat skeletal muscle assessed as radioactivity per gram of tissue at 20 mg/kg administered as single dose via gastric gavage measured after 3 hrs by autoradiographic analysis; type: ADME, organism-based; parameters: dose 20 mg/kg, dosed compound name [14C]Sunitinib; settings: in vivo, po
[9] = Drug concentration in male albino rat bladder assessed as radioactivity per gram of tissue at 20 mg/kg administered as single dose via gastric gavage measured after 6 hrs by autoradiographic analysis; type: ADME, organism-based, Urinary bladder; parameters: dose 20 mg/kg, dosed compound name [14C]Sunitinib; settings: in vivo, po
[10] = Drug concentration in female albino rat salivary gland assessed as radioactivity per gram of tissue at 20 mg/kg administered as single dose via gastric gavage measured after 6 hrs by autoradiographic analysis; type: ADME, organism-based; parameters: dose 20 mg/kg, dosed compound name [14C]Sunitinib; settings: in vivo, po
[11] = Drug concentration in female albino rat skeletal muscle assessed as radioactivity per gram of tissue at 20 mg/kg administered as single dose via gastric gavage measured after 6 hrs by autoradiographic analysis; type: ADME, organism-based; parameters: dose 20 mg/kg, dosed compound name [14C]Sunitinib; settings: in vivo, po
[12] = Drug concentration in male Lister Hooded pigmented rat pituitary gland assessed as radioactivity per gram of tissue at 20 mg/kg administered as single dose via gastric gavage measured after 168 hrs by autoradiographic analysis; type: ADME, organism-based; parameters: dose 20 mg/kg, dosed compound name [14C]Sunitinib; settings: in vivo, po
Small intestine = test: Drug concentration in female albino rat small intestine assessed as radioactivity per gram of tissue at 20 mg/kg administered as single dose via gastric gavage measured after 3 hrs by autoradiographic analysis; type: ADME, organism-based; parameters: dose 20 mg/kg, dosed compound name [14C]Sunitinib; settings: in vivo, po
Stomach [13] = test: Drug concentration in female albino rat stomach assessed as radioactivity per gram of tissue at 20 mg/kg administered as single dose via gastric gavage measured after 3 hrs by autoradiographic analysis; type: ADME, organism-based; parameters: dose 20 mg/kg, dosed compound name [14C]Sunitinib; settings: in vivo, po
[14] = Drug concentration in female albino rat bone marrow assessed as radioactivity per gram of tissue at 20 mg/kg administered as single dose via gastric gavage measured after 6 hrs by autoradiographic analysis; type: ADME, organism-based; parameters: dose 20 mg/kg, dosed compound name [14C]Sunitinib; settings: in vivo, po
How it was run: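 Sprague Dawley (albino) rats, ca 7-8 weeks old, received a single gastric-gavage dose of [14C]sunitinib L-malate at 20 mg/kg (15 mg freebase/kg, 100 µCi/kg). One animal per sex killed by CO2 at 3, 6, 24, 72 and 168 h, then frozen in CO2/hexane. 30 µm sagittal sections were cut and freeze-dried. Radioactivity per gram quantified by whole-body autoradiography using regression against standards. LOQ 0.04–0.06 µg freebase equiv/g.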

Large intestine = test: Drug concentration in female albino rat large intestine assessed as radioactivity per gram of tissue at 20 mg/kg administered as single dose via gastric gavage measured after 6 hrs by autoradiographic analysis; type: ADME, organism-based; parameters: dose 20 mg/kg, dosed compound name [14C]Sunitinib; settings: in vivo, po
How it was run: (§2)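 Sprague Dawley albino rats, ca 7-8 weeks old, dosed once by gastric gavage with [14C]sunitinib L-malate (15 mg freebase/kg, 100 µCi/kg). One male and one female killed by CO2 at 3, 6, 24, 72 and 168 h. Carcasses frozen in solid CO2/hexane, embedded and cut into 30 µm sagittal sections, then freeze-dried. Radioactivity quantified by whole-body autoradiography against standards by regression, background subtracted.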

Thymus = test: Drug concentration in male Lister Hooded pigmented rat thymus assessed as radioactivity per gram of tissue at 20 mg/kg administered as single dose via gastric gavage measured after 168 hrs by autoradiographic analysis; type: ADME, organism-based; parameters: dose 20 mg/kg, dosed compound name [14C]Sunitinib; settings: in vivo, po
Heart [15] = test: Drug concentration in male Lister Hooded pigmented rat heart assessed as radioactivity per gram of tissue at 20 mg/kg administered as single dose via gastric gavage measured after 168 hrs by autoradiographic analysis; type: ADME, organism-based; parameters: dose 20 mg/kg, dosed compound name [14C]Sunitinib; settings: in vivo, po
[16] = Drug concentration in female albino rat uterus assessed as radioactivity per gram of tissue at 20 mg/kg administered as single dose via gastric gavage measured after 72 hrs by autoradiographic analysis; type: ADME, organism-based; parameters: dose 20 mg/kg, dosed compound name [14C]Sunitinib; settings: in vivo, po
[17] = Drug concentration in female Lister Hooded pigmented rat bone marrow assessed as radioactivity per gram of tissue at 20 mg/kg administered as single dose via gastric gavage measured after 24 hrs by autoradiographic analysis; type: ADME, organism-based; parameters: dose 20 mg/kg, dosed compound name [14C]Sunitinib; settings: in vivo, po
How it was run: (§3)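 Lister Hooded (pigmented) rats, ca 7-8 weeks old, acclimated 7 days, given [14C]sunitinib L-malate by gastric gavage at 20 mg/kg (15 mg freebase/kg, 100 µCi/kg). One male and one female killed by CO2 at 24, 72, 168 and 336 h. Carcasses frozen in solid CO2/hexane and embedded in frozen cellulose. 30 µm sagittal cryosections were freeze-dried. Tissue radioactivity measured by quantitative whole-body autoradiography against calibration standards, with background subtracted.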

Stomach [18] = test: Drug concentration in male albino rat stomach assessed as radioactivity per gram of tissue at 20 mg/kg administered as single dose via gastric gavage measured after 3 hrs by autoradiographic analysis; type: ADME, organism-based; parameters: dose 20 mg/kg, dosed compound name [14C]Sunitinib; settings: in vivo, po
Pancreas = test: Drug concentration in male albino rat pancreas assessed as radioactivity per gram of tissue at 20 mg/kg administered as single dose via gastric gavage measured after 24 hrs by autoradiographic analysis; type: ADME, organism-based; parameters: dose 20 mg/kg, dosed compound name [14C]Sunitinib; settings: in vivo, po
Stomach [19] = test: Drug concentration in female albino rat stomach assessed as radioactivity per gram of tissue at 20 mg/kg administered as single dose via gastric gavage measured after 24 hrs by autoradiographic analysis; type: ADME, organism-based; parameters: dose 20 mg/kg, dosed compound name [14C]Sunitinib; settings: in vivo, po
Kidney = test: Drug concentration in female albino rat kidney assessed as radioactivity per gram of tissue at 20 mg/kg administered as single dose via gastric gavage measured after 72 hrs by autoradiographic analysis; type: ADME, organism-based; parameters: dose 20 mg/kg, dosed compound name [14C]Sunitinib; settings: in vivo, po; how it was run: as §2
Heart [20] = test: Drug concentration in male albino rat heart assessed as radioactivity per gram of tissue at 20 mg/kg administered as single dose via gastric gavage measured after 24 hrs by autoradiographic analysis; type: ADME, organism-based; parameters: dose 20 mg/kg, dosed compound name [14C]Sunitinib; settings: in vivo, po
[21] = Drug concentration in female Lister Hooded pigmented rat uveal tract assessed as radioactivity per gram of tissue at 20 mg/kg administered as single dose via gastric gavage measured after 336 hrs by autoradiographic analysis; type: ADME, organism-based; parameters: dose 20 mg/kg, dosed compound name [14C]Sunitinib; settings: in vivo, po; how it was run: as §3

Compound CCN(CC)CCNC(=O)c1c(C)[nH]c(/[14CH]=C2\C(=O)Nc3ccc(F)cc32)c1C.O=C(O)C[C@H](O)C(=O)O has a Cmax (Rattus norvegicus [1]) of 2148 ngequiv/ml, a Cmax (Rattus norvegicus [2]) of 5220 ngequiv/ml and an AUC (Cynomolgus monkey) of 9095 ng.Eq.hr/ml. The Radiolabel recovery [3] was 0.3 ugequiv, the Radiolabel recovery (Rattus norvegicus [4]) was 2.2% and the Radiolabel recovery [5] was 75.2%. The Radiolabel recovery [6] was 84.1%, the Radiolabel recovery [7] was 4.8% and the Radiolabel recovery [8] was 3.97 ugequiv. The Radiolabel recovery [9] was 2.56 ugequiv, the Radiolabel recovery [10] was 23.1 ugequiv and the Radiolabel recovery [11] was 3.33 ugequiv. For the same compound, the Radiolabel recovery [12] was 81.06 ugequiv, the Radiolabel recovery (Small intestine) was 14.16 ugequiv and the Radiolabel recovery (Stomach [13]) was 15.45 ugequiv. The Radiolabel recovery [14] was 7.51 ugequiv, the Radiolabel recovery (Large intestine) was 7.43 ugequiv and the Radiolabel recovery (Thymus) was 0.06 ugequiv. For the same compound, the Radiolabel recovery (Heart [15]) was 0.06 ugequiv, the Radiolabel recovery [16] was 0.12 ugequiv and the Radiolabel recovery [17] was 0.74 ugequiv. For the same compound, the Radiolabel recovery (Stomach [18]) was 10.15 ugequiv, the Radiolabel recovery (Pancreas) was 1.68 ugequiv and the Radiolabel recovery (Stomach [19]) was 1.21 ugequiv. The Radiolabel recovery (Kidney) was 0.39 ugequiv, the Radiolabel recovery (Heart [20]) was 0.36 ugequiv and the Radiolabel recovery [21] was 323.3 ugequiv.
